High-throughput results deposited in PubChem BioAssay by several laboratories.
TNAP inh no acc = blocks human TNAP activity with no phosphate acceptor present. P05186. purified TNAP, CDP-star luminescence, 30 min. inhibition, % at 20 µM. actives 0.26% (n = 200,000). AID 1012;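 active = tissue-nonspecific alkaline phosphatase inhibition above about 50% at 20 µM in the single-dose screen, limit read from the data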;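 note: 0% = DMSO negative control and 100% = EDTA positive control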
Target sequence (P05186 whole entry, looked up): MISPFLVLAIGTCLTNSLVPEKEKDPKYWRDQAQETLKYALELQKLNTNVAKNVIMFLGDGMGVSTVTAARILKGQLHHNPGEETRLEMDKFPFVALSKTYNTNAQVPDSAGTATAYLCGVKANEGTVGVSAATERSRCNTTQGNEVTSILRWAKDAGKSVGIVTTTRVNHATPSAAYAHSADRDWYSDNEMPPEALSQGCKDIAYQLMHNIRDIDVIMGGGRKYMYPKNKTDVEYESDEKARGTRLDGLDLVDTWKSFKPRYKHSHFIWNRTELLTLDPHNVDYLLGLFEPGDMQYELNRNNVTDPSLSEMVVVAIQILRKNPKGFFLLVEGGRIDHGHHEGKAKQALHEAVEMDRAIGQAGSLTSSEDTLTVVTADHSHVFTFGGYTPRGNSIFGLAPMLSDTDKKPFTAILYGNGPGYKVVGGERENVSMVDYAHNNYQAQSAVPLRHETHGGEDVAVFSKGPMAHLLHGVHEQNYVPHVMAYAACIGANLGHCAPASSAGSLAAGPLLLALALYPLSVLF
TNAP inh hiacc = TNAP (human) inhibition, high acceptor; purified TNAP, CDP-star luminescence, 1 M DEA; actives 0.03% (n = 200,000); AID 1135; inhibition, % at 20 µM; P05186;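 active = over 50% inhibition of tissue-nonspecific alkaline phosphatase at 20 µM in the single-dose screen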;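 note: plate controls were DMSO wells for no effect and EDTA-quenched wells as full inhibition for full effect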
HCT116 PTEN-null = growth suppressors of cells with PTEN tumor suppressor deletion; AID 827; viability, % at 10 µM; actives 1.2% (n = 140,000); HCT116 PTEN-null viability, CellTiter-Glo, 60 h; stronger effect = lower value;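 active = viability at or below a set limit, 4 SD under the median of all tested compounds, cut at about 3.7% in these data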;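 note: PTEN knockout HCT116 line with beta catenin targeted HCT116 as companion control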
HCT116 bCat-KO = beta-catenin-lacking colon tumor cell growth suppression; actives 1.5% (n = 140,000); viability, % at 10 µM; HCT116 beta-catenin knockout viability, CellTiter-Glo, 60 h; stronger effect = lower value; AID 818;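 active = viability at or under a set limit, the compound median less 4 SD, cut at about 6% in these data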;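 note: 0% = Hyamine 1622 control at 20 µM and 100% = untreated cell control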
L major viab = Leishmania major promastigote growth inhibition | Leishmania major promastigotes, resazurin fluorescence viability | inhibition, % at 10 µM | actives 9% (n = 200,000); in the data active = inhibition above about 50%;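 note: promastigotes grown with compound for 44 hours at 28 °C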
TNAP act hi DEA = activators of human TNAP at high phosphate acceptor concentration | P05186 | purified TNAP, CDP-star luminescence, 1 M DEA, 30 min; stronger effect = higher value; 0 = EDTA background, 1 = DMSO-only activity | activation factor at 20 µM | 200,000 tested, under 10 active | AID 1136;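 active = activation factor at least 2 at 20 µM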
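Assay system: human TNAP; Input: enzyme diluted 1/800 final; Reagent: CDP-star luminogenic substrate at 100 µM final; Timing: 30 min, room temperature; Signal: luminescence; Evaluation: TNAP activation factor scaled between EDTA and DMSO control wells.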
Numbers without * were called inactive. Only some compounds are listed: those with a hit (about 9.6% of all), similar ones and a draw of the others.

`COc1ccc(C2=NN(C(=O)c3ccc(Cl)c([N+](=O)[O-])c3)C(c3ccccc3)C2)cc1` (centres undefined) gave TNAP inh no acc -6.0, TNAP inh hiacc -1.4, HCT116 PTEN-null 64.1, HCT116 bCat-KO 47.3, L major viab 32.5 and TNAP act hi DEA 1.
`CCN(CC)c1ccc(/C=N/Nc2nc3ccccc3[nH]2)c(O)c1` gave TNAP inh no acc -7.5, TNAP inh hiacc -4.8, HCT116 PTEN-null 7.1, HCT116 bCat-KO 3.5*, L major viab 100.3* and TNAP act hi DEA 1.
Screening CCCN1C2CCCC1CC(NC(=S)Nc1cc(C)ccc1C)C2 (centres undefined) returned TNAP inh no acc -14.4, TNAP inh hiacc -1.9, HCT116 PTEN-null 64.1, HCT116 bCat-KO 71.2, L major viab 89.9* and TNAP act hi DEA 1.
Clc1ccc2nc(-c3ccccc3)c(CN3CCOCC3)n2c1 was read as TNAP inh no acc -10.6, TNAP inh hiacc -2.1, HCT116 PTEN-null 77.0, HCT116 bCat-KO 87.6, L major viab 59.6* and TNAP act hi DEA 1.
`C=CCn1c(SCC(=O)N2CC(=O)Nc3ccccc32)nc2scc(-c3ccccc3)c2c1=O` gave TNAP inh no acc -19.2, TNAP inh hiacc -11.1, HCT116 PTEN-null 52.0, HCT116 bCat-KO 55.0, L major viab 94.4* and TNAP act hi DEA 1.1.
`O=C(NN=C1CCCCCC1)c1ccc2c(c1)OCO2` gave TNAP inh no acc -10.4, TNAP inh hiacc -6.3, L major viab -1.1 and TNAP act hi DEA 1.1.
For CCN(CC)S(=O)(=O)c1ccc(N2CCCC2)c(NS(=O)(=O)c2ccc(OC)cc2)c1 the results were TNAP inh no acc -8.7, TNAP inh hiacc -5.3, HCT116 PTEN-null 82.5, HCT116 bCat-KO 84.1, L major viab 19.8 and TNAP act hi DEA 1.1.
For Fc1ccc(-c2nc3cnccn3c2NC2CCCC2)cc1 the results were TNAP inh no acc -17.3, TNAP inh hiacc -10.6, L major viab 6.9 and TNAP act hi DEA 1.1.
For COc1ccc2cc(C(c3nnnn3C3CCCC3)N3CCCCCC3)c3nnnn3c2c1 (centres undefined) the results were TNAP inh no acc -11.3, TNAP inh hiacc -2.1, HCT116 PTEN-null 2.3*, HCT116 bCat-KO 9.3, L major viab 15.3 and TNAP act hi DEA 1.
O=C(NNC(=S)Nc1ccc(OC(F)F)cc1)c1cc2c(s1)CCCC2 was read as TNAP inh no acc -25.9, TNAP inh hiacc -7.2, HCT116 PTEN-null 96.0, HCT116 bCat-KO 86.6, L major viab -1.9 and TNAP act hi DEA 1.1.
O=C(CCC(=O)N(CC(=O)NC1CCCCC1)Cc1cccs1)Nc1ccccn1 was read as TNAP inh no acc -10.1, TNAP inh hiacc -5.5, L major viab 0.9 and TNAP act hi DEA 1.1.
`CC(=O)c1ccc(S(=O)(=O)N2CCN(C)CC2)cc1` gave TNAP inh no acc -7.7, TNAP inh hiacc -2.0, L major viab -9.6 and TNAP act hi DEA 1.
COc1ccc(CC(=O)NCc2n[nH]c(=S)n2-c2ccccc2OC)cc1 was read as TNAP inh no acc 4.5, TNAP inh hiacc -4.8, L major viab 0.8 and TNAP act hi DEA 1.
`CNC(=S)Nc1ccc(C(N)=O)cc1` gave TNAP inh no acc -9.7, TNAP inh hiacc -7.6, L major viab -6.3 and TNAP act hi DEA 1.1.
COC(=O)C1=C(C)N(c2cc(C)cc(C)c2)/C(=C/c2ccc(O)cc2)C1=O was read as TNAP inh no acc 28.3, TNAP inh hiacc 39.5, L major viab 98.8* and TNAP act hi DEA 0.6.
`O=C(CCCn1cnc([N+](=O)[O-])n1)Nc1ccc(F)c(Cl)c1` gave TNAP inh no acc -4.3, TNAP inh hiacc 1.1, L major viab 83.4* and TNAP act hi DEA 1.
For Cc1ccc(C)n1-c1ccc(C(=O)NC2CCN(Cc3ccccc3)CC2)cc1 the results were TNAP inh no acc -2.8, TNAP inh hiacc -2.5, HCT116 PTEN-null 13.7, HCT116 bCat-KO 12.3, L major viab 81.4* and TNAP act hi DEA 1.
`O=C(CC12CC3CC(CC(C3)C1)C2)N/N=C/c1ccncc1` gave TNAP inh no acc -2.5, TNAP inh hiacc -1.9, HCT116 PTEN-null 98.3, HCT116 bCat-KO 87.0, L major viab 68.0* and TNAP act hi DEA 1.
For Cc1ccc(N2C(=O)C3C(c4ccccc4)N4CCCN4C3(C)C2=O)cc1 (centres undefined) the results were TNAP inh no acc -5.6, TNAP inh hiacc -6.1, HCT116 PTEN-null 93.2, HCT116 bCat-KO 97.1, L major viab -6.2 and TNAP act hi DEA 1.1.
`Cc1sc2nc(CSCC(=O)N(CCC#N)c3ccccc3)[nH]c(=O)c2c1C` gave TNAP inh no acc -17.4, TNAP inh hiacc -5.4, L major viab 0.2 and TNAP act hi DEA 1.1.
CCNc1nc(NCC)nc(SCCOC(=O)Nc2ccccc2)n1 was read as TNAP inh no acc -9.2, TNAP inh hiacc -3.4, HCT116 PTEN-null 92.0, HCT116 bCat-KO 94.3, L major viab 76.7* and TNAP act hi DEA 1.
Screening Cc1ccc2nc(-c3ccccc3Cl)cc(C(=O)Nc3cc(C)on3)c2c1 returned TNAP inh no acc -5.4, TNAP inh hiacc -2.9, HCT116 PTEN-null 62.4, HCT116 bCat-KO 64.7, L major viab 55.1* and TNAP act hi DEA 1.
Screening CN(Cc1nc(-c2cnccn2)no1)CC1CCN(Cc2ccccc2)CC1 returned TNAP inh no acc -1.4, TNAP inh hiacc -2.3, L major viab 91.1* and TNAP act hi DEA 1.
CCN1CCc2c(sc(NC(=O)Nc3ccc(Cl)c(Cl)c3)c2C(N)=O)C1 was read as TNAP inh no acc -6.2, TNAP inh hiacc 2.5, HCT116 PTEN-null 3.8*, HCT116 bCat-KO 14.2, L major viab 49.9 and TNAP act hi DEA 1.
COc1cc2cc(CN(Cc3cccs3)C(=S)Nc3ccc(C)cc3)c(=O)[nH]c2cc1OC was read as TNAP inh no acc -8.0, TNAP inh hiacc 0.0, HCT116 PTEN-null 61.6, HCT116 bCat-KO 59.6, L major viab 97.9* and TNAP act hi DEA 1.
`Cc1ccccc1C(=O)NC1CCN(Cc2ccccc2)CC1` gave TNAP inh no acc -6.5, TNAP inh hiacc -2.2, L major viab 85.2* and TNAP act hi DEA 1.
Cc1c(Cl)cccc1NC(=O)Cn1cc(C(F)(F)F)cc(Cl)c1=O was read as TNAP inh no acc -5.1, TNAP inh hiacc -0.4, L major viab -4.0 and TNAP act hi DEA 1.
`Cc1ccccc1NC(=O)C1Cc2ccccc2CN1C(=O)OCc1ccccc1` (centres undefined) gave TNAP inh no acc -11.0, TNAP inh hiacc -4.9, HCT116 PTEN-null 95.6, HCT116 bCat-KO 84.6, L major viab 92.1* and TNAP act hi DEA 1.
